The values that follow come from ChEMBL document CHEMBL3227925, “Structure-activity relationship in a new series of atropine analogues. 1. N,N'-Disubstituted 6,7-diazabicyclo[3.2.2]nonane derivatives” (J Med Chem, 1979).

Where a name gives a salt, the structure may show the parent alone. The source made the active and inactive calls. No cut-off for these calls is given here.

Series [1] can be described thus: Antagonist activity at muscarinic acetylcholine receptor in guinea pig ileum assessed as inhibition of acetylcholine-induced contraction. It counts as tissue-based, Cavia porcellus. An outline of the steps: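 Ileum segments (~2 cm) from freshly killed guinea pigs in a 10-mL organ bath of Tyrode solution at 37 °C, air-bubbled. Isotonic contractions recorded. Acetylcholine dose-response curves run without and with antagonist. Affinity constants calculated from the dose ratio. Values are means of two to four separate experiments ± SD.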

A short description of series [2]: Toxicity in ip dosed mouse. It counts as organism-based. The note with it: in vivo. An outline of the steps: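 Preliminary LD50 determination in mice given the drugs intraperitoneally.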
Series [3] is filed under the species Cavia porcellus. The series is described as follows: Competitive antagonist activity at muscarinic acetylcholine receptor in guinea pig ileum assessed as inhibition of acetylcholine-induced contraction at 1X10'-8 M. It counts as tissue-based. The method in brief: (§1)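 Guinea pig ileum (~2 cm, freshly killed animals) in a 10-mL Tyrode bath at 37 °C, air-bubbled, isotonic lever recording. Acetylcholine dose-response curves recorded alone and with antagonist present at a single fixed concentration (1×10^-8 or 1.1×10^-8 M). The curves were compared for shift.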

Series [4] can be described thus: Displacement of [3H]4-NMPB from muscarinic acetylcholine receptor in mouse brain. It counts as tissue-based. A general note: In a radioligand displacement assay an active substance lowers the binding of a labelled ligand.
The species named for series [5] is Cavia porcellus. The series is described as follows: Competitive antagonist activity at muscarinic acetylcholine receptor in guinea pig ileum assessed as inhibition of acetylcholine-induced contraction at 1.1X10'-8 M. It counts as tissue-based. An outline of the steps:
as §1

In the case of `CN1[C@@H]2CC[C@@H](C[C@H](OC(=O)C(CO)c3ccccc3)C2)N1C` (stereo not given in full), in series [1], the dissociation constant (Kd) was found to be 0.091 nM. Take `CN1[C@@H]2CC[C@@H](C[C@H](OC(=O)C(CO)c3ccccc3)C2)N1C` (stereo in doubt; 1): in series [1], the Kd was determined as 1.7 nM. The compound further had an LD50 in series [2] of 150 mg/kg.

As to `CN1[C@@H]2CC[C@@H](C[C@H](OC(=O)C(CO)c3ccccc3)C2)N1C` (stereo in doubt; 2) [listing 1 of 2 here], the Kd in series [1] came to 0.066 nM. With `CN1[C@@H]2CC[C@@H](C[C@H](OC(=O)C(CO)c3ccccc3)C2)N1C` (stereo in doubt; 2) [listing 2 of 2 here], in series [3], the inhibition result was “Active”. Regarding `CN1[C@@H]2CC[C@@H](C[C@H](OC(=O)C(CO)c3ccccc3)C2)N1C` (stereo in doubt; 4), the Kd in series [1] is 170 nM.

Consider `CN1[C@@H]2CC[C@@H](C[C@H](OC(=O)C(CO)c3ccccc3)C2)N1C` (stereo in doubt; 5) [listing 1 of 2 here], for which the Kd in series [1] came to 1.6 nM; in series [4], 2.1 nM. For the compound `CN1[C@@H]2CC[C@@H](C[C@H](OC(=O)C(CO)c3ccccc3)C2)N1C` (stereo in doubt; 5) [listing 2 of 2 here], the inhibition entry in series [5] was “Active”. As to `CN1[C@@H]2CC[C@H]1C[C@@H](OC(=O)C(CO)c1ccccc1)C2` (stereo not given in full) [ATROPINE SULFATE], the Kd in series [1] is 0.49 nM.

A word on the Kd: it is the constant that tells how readily two partners part at equilibrium. As usually defined, the LD50 is the dose at which mortality reaches 50%.
